According to ChEMBL document CHEMBL1155579, “Known and novel terpenes from Buddleja globosa displaying selective antifungal activity against dermatophytes” (2000):
Values after ≈ are worked out from the molar mass of the structure shown. Active and inactive are the calls of the source. The rule behind the calls is not given here.

Legend:
[1] = tested on: Trichophyton interdigitale; experiment: Antifungal activity against Trichophyton interdigitale EL 5171 after 24 hrs; type: functional
[2] = tested on: Scopulariopsis brevicaulis; experiment: Antifungal activity against Scopulariopsis brevicaulis at 1000 ug/ml after 24 hrs
Trichophyton rubrum = experiment: Antifungal activity against Trichophyton rubrum after 24 hrs
[3] = tested on: Neoscytalidium dimidiatum; experiment: Antifungal activity against Scytalidium dimidiatum at 1000 ug/ml after 24 hrs; type: functional, organism-based
Saccharomyces cerevisiae = experiment: Antifungal activity against Saccharomyces cerevisiae NCIMB 080178 at 1000 ug/ml after 24 hrs; type: functional, organism-based
Summary of the method: (§1)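 Agar dilution in 96-well plates. Samples in DMSO, made up with sterile water, 1:2 serially diluted over six steps, then mixed with an equal volume of molten double-strength Sabouraud dextrose agar (200 µL per well). Yeasts were grown on SDA at 30 °C for 24 h and harvested in PBS. 100 µL inoculum (10⁵ CFU) was added per well and incubated at 30 °C for 24 h. Miconazole was the positive control.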

Penicillium chrysogenum = experiment: Antifungal activity against Penicillium notatum ATCC 11654 at 1000 ug/ml after 24 hrs; type: functional, organism-based
Epidermophyton floccosum = experiment: Antifungal activity against Epidermophyton floccosum after 24 hrs; type: functional
Aspergillus niger = experiment: Antifungal activity against Aspergillus niger ATCC 16404 at 1000 ug/ml after 24 hrs; type: functional, organism-based
Candida albicans = experiment: Antifungal activity against Candida albicans ATCC 10234 at 1000 ug/ml after 24 hrs; type: functional, organism-based; summary of the method: as §1

C=C1CC/C=C(\C)C(=O)[C@H](OC(C)=O)[C@@H]2[C@@H]1CC2(C)C [BUDDLEDIN A]
MIC [1]: 43 µM (≈ 11.9 µg/mL) | Activity [2]: inactive | MIC (Trichophyton rubrum): 43 µM (≈ 11.9 µg/mL) | Activity [3]: inactive | Activity (Saccharomyces cerevisiae): inactive | Activity (Penicillium chrysogenum): inactive | MIC (Epidermophyton floccosum): 43 µM (≈ 11.9 µg/mL) | Activity (Aspergillus niger): inactive | Activity (Candida albicans): inactive

C=C1CC/C=C(\C)C(=O)[C@H](O)[C@@H]2[C@@H]1CC2(C)C [BUDDLEDIN B]
MIC [1]: 51 µM (≈ 12 µg/mL) | Activity [2]: inactive | MIC (Trichophyton rubrum): 51 µM (≈ 12 µg/mL) | Activity [3]: inactive | Activity (Saccharomyces cerevisiae): inactive | Activity (Penicillium chrysogenum): inactive | MIC (Epidermophyton floccosum): 51 µM (≈ 12 µg/mL) | Activity (Aspergillus niger): inactive | Activity (Candida albicans): inactive

CC(C)C1=CC=C2C(=C(O)C[C@H]3C(C)(C)CCC[C@]23C)C1=O [BUDDLEJONE]
MIC [1]: 2500 µM (≈ 751 µg/mL) | Activity [2]: inactive | MIC (Trichophyton rubrum): 2500 µM (≈ 751 µg/mL) | Activity [3]: inactive | Activity (Saccharomyces cerevisiae): inactive | Activity (Penicillium chrysogenum): inactive | MIC (Epidermophyton floccosum): 2500 µM (≈ 751 µg/mL) | Activity (Aspergillus niger): inactive | Activity (Candida albicans): inactive

CC(C)C1=CC=C2C(=CC[C@H]3C(C)(C)CCC[C@]23C)C1=O [DEOXYBUDDLEJONE]
MIC [1]: 2640 µM (≈ 751 µg/mL) | Activity [2]: inactive | MIC (Trichophyton rubrum): 2640 µM (≈ 751 µg/mL) | Activity [3]: inactive | Activity (Saccharomyces cerevisiae): inactive | Activity (Penicillium chrysogenum): inactive | MIC (Epidermophyton floccosum): 2640 µM (≈ 751 µg/mL) | Activity (Aspergillus niger): inactive | Activity (Candida albicans): inactive

CC(C)[C@]1(O)C(=O)C=C2[C@@]3(CC[C@H]4C(C)(C)CCC[C@]24C)[C@@H]2C(=O)[C@@](O)(C(C)C)[C@@H](C4=C2[C@@]2(C)CCCC(C)(C)[C@@H]2CC4)[C@H]31 [MAYTENONE]
MIC [1]: 625 µM (≈ 378 µg/mL) | Activity [2]: inactive | MIC (Trichophyton rubrum): 625 µM (≈ 378 µg/mL) | Activity [3]: inactive | Activity (Saccharomyces cerevisiae): inactive | Activity (Penicillium chrysogenum): inactive | MIC (Epidermophyton floccosum): 625 µM (≈ 378 µg/mL) | Activity (Aspergillus niger): inactive | Activity (Candida albicans): inactive

Clc1ccc(COC(Cn2ccnc2)c2ccc(Cl)cc2Cl)c(Cl)c1 (centres undefined) [MICONAZOLE]
MIC [1]: 5 µM (≈ 2.08 µg/mL) | Activity [2]: inactive | MIC (Trichophyton rubrum): 5 µM (≈ 2.08 µg/mL) | Activity [3]: inactive | Activity (Saccharomyces cerevisiae): inactive | Activity (Penicillium chrysogenum): inactive | MIC (Epidermophyton floccosum): 5 µM (≈ 2.08 µg/mL) | Activity (Aspergillus niger): inactive | Activity (Candida albicans): inactive
